Results reported in ChEMBL document CHEMBL1155806, “Inorganic polyhedral metallacarborane inhibitors of HIV protease: a new approach to overcoming antiviral resistance” (J Med Chem, 2008).

How the values were obtained:
[1] = target: Human immunodeficiency virus type 1 protease (Human immunodeficiency virus 1, UniProt Q72874, A71V/I84V/M46I/V82T); assay: Inhibition of HIV1 recombinant protease M46I/A71V/V82T/I84V mutant expressed in Escherichia coli by spectrophotometric assay
Outline: (§1)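 Recombinant PR refolded from inclusion bodies and purified. 8-10 pmol enzyme in 1 mL 0.1 M sodium acetate pH 4.7, 0.3 M NaCl, 4 mM EDTA. Ki obtained by fitting the Williams–Morrison competitive inhibition equation.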

[2] = target: Human immunodeficiency virus type 1 protease (Human immunodeficiency virus 1, UniProt Q72874, A71V/E35D/F53L/H69K/I54V/I84V/I93L/K20R/L10F/L19I/L33F/L63P/L89M/L90M/M36I/R41K/T74P); assay: Inhibition of HIV1 recombinant protease L10F/L19I/K20R/L33F/E35D/M36I/R41K/F53L/I54V/L63P/H69K/A71V/T74P/I84V/L89M/L90M/I93L mutant expressed in Escherichia coli by spectrophotometric assay; outline: as §1
[3] = target: Human immunodeficiency virus type 1 protease (Human immunodeficiency virus 1, UniProt Q72874, A71V/I54V/I84V/L10I/L24I/L33F/L63P/M46L/V82A); assay: Inhibition of HIV1 recombinant protease L10I/L24I/L33F/M46L/I54V/L63P/A71V/V82A/I84V mutant expressed in Escherichia coli by spectrophotometric assay; outline: as §1
[4] = Ratio of Ki for HIV1 recombinant protease L10F/L19I/K20R/L33F/E35D/M36I/R41K/F53L/I54V/L63P/H69K/A71V/T74P/I84V/L89M/L90M/I93L mutant to Ki for wild-type HIV1 BH10 protease; parameters: species or system Human immunodeficiency virus 1
[5] = Ratio of Ki for HIV1 recombinant protease A71V/V82T/I84V mutant to Ki for wild-type HIV1 BH10 protease; parameters: species or system Human immunodeficiency virus 1
[6] = Ratio of Ki for HIV1 recombinant protease M46I/A71V/V82T/I84V mutant to Ki for wild-type HIV1 BH10 protease; parameters: species or system Human immunodeficiency virus 1
[7] = target: Human immunodeficiency virus type 1 protease (Human immunodeficiency virus 1, UniProt Q72874, D30N/N88D); assay: Inhibition of HIV1 recombinant protease D30N/N88D mutant expressed in Escherichia coli by spectrophotometric assay; outline: as §1
[8] = Ratio of Ki for HIV1 recombinant protease L10I/L24I/L33F/M46L/[…]/L63P/A71V/V82A/I84V mutant to Ki for wild-type HIV1 BH10 protease expressed in Escherichia coli; parameters: species or system Human immunodeficiency virus 1
[9] = target: Protease (Human immunodeficiency virus 1, UniProt Q9YQ12); assay: Inhibition of wild-type HIV1 BH10 protease expressed in Escherichia coli by spectrophotometric assay; outline: as §1
[10] = Ratio of Ki for HIV1 recombinant protease L10I/I15V/E35D/N37S/R41K/I62V/L63P/A71V/G73S/L90M mutant to Ki for wild-type HIV1 BH10 protease; parameters: species or system Human immunodeficiency virus 1
[11] = Ratio of Ki for HIV1 recombinant protease D30N/N88D mutant to Ki for wild-type HIV1 BH10 protease; parameters: species or system Human immunodeficiency virus 1
[12] = target: Human immunodeficiency virus type 1 protease (Human immunodeficiency virus 1, UniProt Q72874, A71V/I84V/V82T); assay: Inhibition of HIV1 recombinant protease A71V/V82T/I84V mutant expressed in Escherichia coli by spectrophotometric assay; outline: as §1
[13] = target: Human immunodeficiency virus type 1 protease (Human immunodeficiency virus 1, UniProt Q72874, A71V/E35D/G73S/I15V/I62V/L10I/L63P/L90M/N37S/R41K); assay: Inhibition of HIV1 recombinant protease L10I/I15V/E35D/N37S/R41K/I62V/L63P/A71V/G73S/L90M mutant expressed in Escherichia coli by spectrophotometric assay
[14] = Ratio of Ki for HIV1 recombinant protease V32I/I47A mutant to Ki for wild-type HIV1 BH10 protease; parameters: species or system Human immunodeficiency virus 1
[15] = target: Human immunodeficiency virus type 1 protease (Human immunodeficiency virus 1, UniProt Q72874, I47A/V32I); assay: Inhibition of HIV1 recombinant protease V32I/I47A mutant expressed in Escherichia coli by spectrophotometric assay; outline: as §1

Compound	Ki [1]	Ki [2]	Ki [3]	Ki ratio [4]	Ki ratio [5]	Ki ratio [6]	Ki [7]	Ki ratio [8]	Ki [9]	Ki ratio [10]	Ki ratio [11]	Ki [12]	Ki [13]	Ki ratio [14]	Ki [15]
COC(=O)N[C@H](C(=O)N[C@@H](Cc1ccccc1)[C@@H](O)CN(Cc1ccc(-c2ccccn2)cc1)NC(=O)[C@@H](NC(=O)OC)C(C)(C)C)C(C)(C)C [ATAZANAVIR]	0.76 nM	0.054 nM	1.2 nM	2.3	9.4	32	0.055 nM	50	0.024 nM	3.2	2.3	0.23 nM	0.076 nM	7.1	0.17 nM
Cc1c(O)cccc1C(=O)N[C@@H](CSc1ccccc1)[C@H](O)CN1C[C@H]2CCCC[C@H]2C[C@H]1C(=O)NC(C)(C)C									0.07 nM						
CC(C)CN(C[C@@H](O)[C@H](Cc1ccccc1)NC(=O)O[C@H]1CCOC1)S(=O)(=O)c1ccc(N)cc1			4.1 nM						[…]						
